Data: ChEMBL document CHEMBL3228015, “Azaprostanoic acid derivatives. Inhibitors of arachidonic acid induced platelet aggregation” (1979)
Calls of active or inactive are those of the source. No cut-off for these calls is given here.

Key:
[1] = biological target: T1, Cyclooxygenase (Bos taurus) (UniProt O62664+O62698); experiment: Inhibition of cyclooxygenase activity in bovine seminal vesicles assessed as arachodonic acid dependent formation of adenochrome from L-epinephrine at 500 uM; type: protein assay
Summary of the method: (§1)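 Prostaglandin synthetase from a crude freeze-dried beef seminal vesicle powder, 6.7 mg/mL per assay, solubilized with 0.05% Triton X-100. Activity measured as arachidonic acid dependent adrenochrome formation from L-epinephrine (Takeguchi–Sih method, minor modification). Highest test concentration 5×10^-4 M; indomethacin 2×10^-5 M as reference.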

Platelet [2] = experiment: Inhibition of 300 uM arachidonate-induced platelet aggregation in human platelet-rich plasma at 10 uM by turbidometric method; type: functional
Summary of the method: (§2)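 Citrated human PRP from normal donors (no aspirin for 48 h), centrifuged at 164g to remove red cells, kept at 25 °C. Reagents added as 10 μL per 1 mL PRP. Inhibitor held at 10^-5 M while arachidonate concentration varied. Turbidometric (Born) aggregation at 37 °C over 3 min; % inhibition from a single blood sample, representative of several determinations.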

Platelet [3] = experiment: Inhibition of 500 uM arachidonate-induced platelet aggregation in human platelet-rich plasma at 10 uM by turbidometric method; type: functional; summary of the method: as §2
Platelet [4] = experiment: Inhibition of 400 uM arachidonate-induced platelet aggregation in human platelet-rich plasma at 10 uM by turbidometric method; type: functional; summary of the method: as §2
Platelet [5] = experiment: Inhibition of ADP-induced primary platelet aggregation in aspirin-treated human platelet-rich plasma at 100 uM after 2 mins by turbidometric method; type: functional
Summary of the method: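 PRP from donors free of aspirin for 48 h, centrifuged at 164g and held at 25 °C, then incubated 15 min with aspirin (1 mg/mL). Test agent (100 μM) added 2 min before 10 μM ADP. Primary aggregation compared with aspirin alone, read turbidometrically (Born) at 37 °C over 3 min.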

[6] = biological target: T1, Cyclooxygenase (Bos taurus); experiment: Inhibition of cyclooxygenase activity in bovine seminal vesicles assessed as arachodonic acid dependent formation of adenochrome from L-epinephrine at concentration of one order of magnitude greater than that necessary for 100% inhibition of platelet aggregation; summary of the method: as §1
[7] = biological target: T1, Cyclooxygenase (Bos taurus); experiment: Inhibition of cyclooxygenase activity in bovine seminal vesicles assessed as arachodonic acid dependent formation of adenochrome from L-epinephrine at 100 uM; type: protein assay; summary of the method: as §1

| Compound | inhibition [1] | inhibition (INH) (Platelet [2]) [%] | inhibition (INH) (Platelet [3]) [%] | inhibition (INH) (Platelet [4]) [%] | inhibition (Platelet [5]) | inhibition [6] [%] | inhibition [7] |
| --- | --- | --- | --- | --- | --- | --- | --- |
| CCCCCCN[C@H]1CCC[C@@H]1CCCCCCC(=O)O (relative stereo) | inactive | 14 | 0 | 0 | – | – | – |
| CCCCCCCCN[C@H]1CCC[C@@H]1CCCCCCC(=O)O (relative stereo) | 30% | 71 | 0 | 7 | – | – | – |
| O=C(O)CCCCCC[C@H]1CCC[C@@H]1NCc1ccccc1 (relative stereo) | inactive | 0 | 0 | 0 | inactive | – | – |
| CCCCCCCCN[C@H]1CCC[C@H]1CCCCCCC(=O)O (relative stereo) | 30% | 50 | 0 | 11 | – | – | – |
| CCCCCCCN[C@H]1CCC[C@@H]1CCCCCCC(=O)O (relative stereo) | inactive | 100 | 19 | 66 | inactive | < 10 | – |
| CCCCCCCN[C@H]1CCC[C@H]1CCCCCCC(=O)O (relative stereo) | inactive | 43 | 0 | 11 | inactive | – | – |
| O=C(O)CCCCCC[C@@H]1CCC[C@@H]1NCc1ccccc1 (relative stereo) | – | – | – | – | inactive | – | – |
| CCCCCNCC[C@@H]1CCC[C@@H]1CCCCCCC(=O)O | – | 91 | 0 | 16 | inactive | – | inactive |
